Reference: ChEMBL document CHEMBL1156509, “Survival in the presence of antifungals: genome-wide expression profiling of Aspergillus niger in response to sublethal concentrations of caspofungin and fenpropimorph” (2007)
The source made the active and inactive calls. The rule behind the calls is not given here.

How the values were obtained:
Type in all cases: functional, organism-based
Aspergillus niger [1] = assay: Induction of GFP tagged PagsA-H2B expression in Aspergillus niger RD6.47 at 104.2 ug/mL by fluorescence microscopy
Procedure, shortened: (§1)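 agsA promoter-GFP reporters, cytoplasmic (JvD1.1) or nuclear H2B-targeted (RD6.47). Germlings pre-grown 6 h at 37 °C in 2× CM, exposed 3 h at 30 °C to seven 2-fold dilutions. GFP levels were scored by fluorescence microscopy as 0 (basal), 1 (intermediate) or 2 (high). Controls: gpdA-H2B-GFP strain MA26.1 (positive), N402 (negative).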

Aspergillus niger [2] = assay: Induction of GFP tagged PagsA expression in Aspergillus niger JvD1.1 at 104.2 ug/mL by fluorescence microscopy; procedure, shortened: as §1
Aspergillus niger [3] = assay: Antifungal activity against Aspergillus niger JvD1.1 at 104.2 ug/mL by microtiter plate
Procedure, shortened: (§2)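 Reporter conidia (2×10^4 per well) were pre-grown 6 h at 37 °C in 2× CM in glass-bottom plates. An equal volume of a 2-fold dilution series (seven concentrations) was added, then 3 h at 30 °C. Medium was discarded and adherent germlings imaged. Growth inhibition was scored 0/1/2 from hyphal length.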

Aspergillus niger [4] = assay: Antifungal activity against Aspergillus niger RD6.47 at 104.2 ug/mL by microtiter plate; procedure, shortened: as §2

SMILES | Activity (Aspergillus niger [1]) | Activity (Aspergillus niger [2]) | Activity (Aspergillus niger [3]) | Activity (Aspergillus niger [4])
Cc1cc(C2CC2)nc(Nc2ccccc2)n1 | Active | Active | – | –
COC(=O)N(OC)c1ccccc1COc1ccn(-c2ccc(Cl)cc2)n1 | inactive | inactive | Active | Active
CCCN(CC)CC1COC2(CCC(C(C)(C)C)CC2)O1 (stereo not drawn) | Active | Active | Active | Active
CCCCCCC(=O)CCCCCC/C=C/C[C@@H](O)[C@H](O)[C@@](N)(CO)C(=O)O | inactive | inactive | inactive | inactive
C[C@@H]1C[C@@H]([C@H](O)CC2CC(=O)NC(=O)C2)C(=O)[C@@H](C)C1 | inactive | inactive | Active | Active
